Test results from PubChem BioAssay AID504325 (Broad Institute, 2011).
Records with an inconclusive call do not appear. Calls of active or inactive are those of the source.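 Rule for the calls: active = every replicate test active, with falling signal and half-maximal potency at or below ten times the top dose; inconclusive = replicate tests give conflicting calls; inactive = all tests inactive, or signal shifts the wrong way.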

tested on: not listed separately; assay: viability loss of control HMLE line – cell-based, dry powder, set 2, counter-screen for breast cancer stem cell project, dose response (AID 504325); conditions: HMLE_sh_eGFP viability, CellTiter-Glo luminescence, 72 h; at 30 µM (top of the series)
In short: (§1)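 System: HMLE_sh_eGFP cells. Amount: 2000 cells per well. Medium: serum-free culture medium. Incubation: ~72 h compound exposure, 37 °C. Signal: CellTiter-Glo ATP luminescence. Benchmarks: DMSO-only neutral wells and puromycin positive wells on each plate.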

| SMILES | activity change, negative = cytotoxic |
| --- | --- |
| O=C(COc1ccc(Cl)cc1)N/N=C/c1ccc[nH]1 | 10.5% (inactive) |
| COc1ccc(/C=C/C(=O)NC2=NCCS2)c(OC)c1 | 3.11% (inactive) |
| CC(=O)Oc1ccccc1/C=C/C(=O)NC1=NCCS1 | 0.09% (inactive) |
| O=C(CCc1ccccc1)NC1=NCCS1 | 4.67% (inactive) |
| CC(=O)Oc1ccc(/C=C/C(=O)NC2=NCCS2)cc1 | -11.6% (inactive) |
| O=Cc1ccc[nH]1 | 7.66% (inactive) |
| O=C(COc1ccc(Cl)cc1Cl)N/N=C/c1ccco1 | 5.52% (inactive) |
| O=C(/C=C/c1ccc(F)cc1)NC1=NCCS1 | -0.331% (inactive) |
| O=C(COc1ccc(Cl)cc1Cl)N/N=C/c1cccs1 | 13.7% (inactive) |
| CC(Oc1ccc(F)cc1Cl)C(=O)N/N=C/c1ccc[nH]1 (configuration not stated) | 16.8% (inactive) |
| Cn1c(C(=O)NC2=NCCS2)cc2ccccc21 | 6.92% (inactive) |
| COc1ccc(CCC(=O)N/N=C/c2ccc[nH]2)cc1 | -0.101% (inactive) |
| Cc1ccccc1/C=C/C(=O)NC1=NCCS1 | 6.57% (inactive) |
| O=C(C#Cc1ccccc1)NC1=NCCS1 | 9.83% (inactive) |
| O=C(COc1ccccc1F)N/N=C/c1ccc[nH]1 | 1.58% (inactive) |
| COc1cc(/C=C/C(=O)NC2=NCCS2)cc(OC)c1OC | 0.088% (inactive) |
| N#Cc1ccccc1OCC(=O)N/N=C/c1ccc[nH]1 | -7.45% (inactive) |

| SMILES | activity change, negative = cytotoxic |
| --- | --- |
| CC(C)c1ccc(/C=C/C(=O)O)cc1 | 16.2% (inactive) |
| O=C(N/N=C/c1ccc[nH]1)C1Cc2ccccc2O1 (configuration not stated) | -1.79% (inactive) |
| O=C(/C=C/c1cc(Cl)ccc1Cl)NC1=NCCS1 | 3.58% (inactive) |
| NNC(=O)COc1ccc(Cl)cc1Cl | -3.9% (inactive) |
| COc1ccc(OC)c(/C=C/C(=O)NC2=NCCS2)c1 | 2.36% (inactive) |
| COc1ccc(/C=C/C(=O)NC2=NCCS2)cc1OC | -1.05% (inactive) |
| COc1ccc(/C=C/C(=O)NC2=NCCS2)c(OC)c1OC | -0.513% (inactive) |
| O=C(NC1=NCCS1)c1ccc(COc2ccccc2)o1 | 12.9% (inactive) |
| O=C(COc1ccc(Cl)cc1Cl)N/N=C/c1ccc[nH]1 | -54.1% (inactive) |
| O=C(O)c1ccc(COc2ccccc2)o1 | 1.43% (inactive) |
| CCNC(=O)/C=C/c1ccc(C(C)C)cc1 | 7.1% (inactive) |
| Cc1ccccc1OCC(=O)N/N=C/c1ccc[nH]1 | 5.25% (inactive) |
| CC(C)(C)c1ccc2c(c1)OC(C(=O)NN)CO2 (configuration not stated) | 15.8% (inactive) |
| Cc1ccccc1NCC(=O)N/N=C/c1ccc[nH]1 | 7.91% (inactive) |
| O=C(/C=C/c1ccccc1)NC1=NCCS1 | -4.89% (inactive) |
| O=C(COc1ccc(Cl)cc1Cl)N/N=C/c1cnc[nH]1 | -6.28% (inactive) |
| O=C(N/N=C/c1ccc[nH]1)c1cc2ccccc2o1 | 13.1% (inactive) |

tested on: HMLE_sh_eGFP viability, CellTiter-Glo luminescence, 72 h; assay: as above; conditions: not given
In short: as §1

| SMILES | AC50 |
| --- | --- |
| CC(C)c1ccc(/C=C/C(=O)Nc2ccccc2)cc1 | 3.28 µM |
| Cn1cncc1/C=N/NC(=O)COc1ccc(Cl)cc1Cl | 18.9 µM |
| CC(C)(C)c1ccc2c(c1)OC(C(=O)N/N=C/c1ccc[nH]1)CO2 (configuration not stated) | 15 µM |
| O=C(COc1c(Cl)cc(Cl)cc1Cl)N/N=C/c1ccc[nH]1 | 27.6 µM |
| Cc1csc(NC(=O)/C=C/c2ccc(C(C)C)cc2)n1 | 2.83 µM |
| CC(C)c1ccc(/C=C/C(=O)NC2=NCCS2)cc1 | 8.92 µM |
| Cc1ccc(/C=N/NC(=O)COc2ccc(Cl)cc2Cl)[nH]1 | 16.9 µM |
| Cc1csc(NC(=O)c2ccc(COc3ccccc3)o2)n1 | 13.3 µM |
